Measurements collected from several papers.
Each line is one published result; the experiments were not run side by side.
Target: Serine/threonine-protein kinase OSR1 (OXSR1, Homo sapiens, UniProt O95747)

NS(=O)(=O)c1cc(NC(=O)Cc2ccccc2)ccc1Oc1cccc(Cl)c1
remaining binding (cell-free assay, competition with immobilised ligand; 1 µM): 78%

O=C(c1ccc(Nc2ncc(Cl)c(-c3ccc(Cl)s3)n2)cc1)N1CCC(N2CCCC2)CC1
remaining binding (binding, competition with immobilised ligand; 1 µM): 87%

Cc1cc(C)c(-n2ccn3nc(-c4cccnc4)cc23)cc1NC(=O)c1cc(C#N)cc(S(F)(F)(F)(F)F)c1
remaining binding (cell-free assay, competition with immobilised ligand; 0.1 µM): 87%

N[C@H]1CCN(c2nccc(-c3cnn4ncccc34)n2)C1
remaining binding (binding; 1 µM): 86%

Nc1ncc2c(n1)-c1c([nH]c3ccc(C#CC4CC4)cc13)CCCC2
remaining binding (binding, competition with immobilised ligand; 1 µM): 86%

O=C(N[C@H]1CCCCC/C=C\C2C[C@@]2(C(=O)O)NC(=O)[C@@H]2C[C@@H](Oc3ccncc3)CN2C1=O)OC1CCCC1 (stereo partly shown)
remaining binding (binding, competition with immobilised ligand; 1 µM): 75%

O=C(NCC1CCOCC1)c1n[nH]cc1NC(=O)c1c(F)cccc1F
remaining binding (binding, competition with immobilised ligand; 1 µM): 73%

C[C@@H](c1ccc(-n2cnc3c(N)ncnc32)cc1)N1CCc2nn(C)c(Cc3ccccc3)c2C1=O
remaining binding (binding, competition with immobilised ligand; 0.1 µM): 72%

O=C(O)[C@@H]1[C@@H](Cn2nnc3ccccc3c2=O)CC[C@H]1C(=O)c1ccc(OCCC2CCOCC2)cc1
remaining binding (cell-free assay, competition with immobilised ligand; 1 µM): 100%

CNC(=O)[C@@H]1CC[C@@H](n2c(-c3ccc4cnccc4c3)nc3ccc(C(=O)NCc4cccc(C(N)=O)c4)cc32)C1
remaining binding (binding, competition with immobilised ligand; 1 µM): 100%

C[C@H]1CCN(c2nccc(-c3cnn4ncccc34)n2)C1
remaining binding (binding; 1 µM): 76%

C[C@H](c1cccc(C#N)c1)n1cc(Cl)cc(C(N)=O)c1=N
remaining binding (cell-free assay, competition with immobilised ligand; 1 µM): 81%

COc1ccnn2ncc(-c3ccnc(N(C)C)n3)c12
remaining binding (binding; 1 µM): 87%

O=C(c1ccc(Nc2nccc(-c3cc4ccccc4s3)n2)cc1)N1CCC(N2CCCC2)CC1
remaining binding (binding, competition with immobilised ligand; 1 µM): 100%

CN(c1nccc(-c2cnn3ncccc23)n1)C1CC1
remaining binding (binding; 1 µM): 100%

c1cncc(-c2cccc(Nc3nccc(NC4CCCCC4)n3)c2)c1
remaining binding (binding, competition with immobilised ligand; 10 µM): 100%

CN(C)c1ncc(F)c(-c2cnn3ncccc23)n1
remaining binding (binding; 1 µM): 95%

O=C(NCCCN1CCOCC1)c1ccc(Nc2nccc(-c3cc4ccccc4s3)n2)cc1
remaining binding (binding, competition with immobilised ligand; 1 µM): 77%

Cc1cnn2ncc(-c3ccnc(N(C)C)n3)c2c1
remaining binding (binding; 1 µM): 84%

CCN1CCN(Cc2ccc(C(=O)Nc3ccc(C)c(Oc4ccc5c(c4)CC(=O)N5)c3)cc2C(F)(F)F)CC1
remaining binding (binding, competition with immobilised ligand; 1 µM): 97%

CN(C)c1nccc(-c2cnn3ncccc23)n1
remaining binding (binding; 1 µM): 100%

CNC(=O)c1ccc(Nc2ncc(C(F)(F)F)c(NCc3nccnc3N(C)S(C)(=O)=O)n2)cc1
remaining binding (cell-free assay, competition with immobilised ligand; 0.1 µM): 100%
